The values below come from ChEMBL document CHEMBL1123449, “9,11-Epoxy-9-homo-14-oxaprosta-5-enoic acid derivatives. Novel inhibitors of fatty acid cyclooxygenase” (J Med Chem, 1986).

For one assay, the species on record is Homo sapiens. In words: In vitro ability to inhibit arachidonic acid induced platelet aggregation (AAIPA) of human platelet-rich plasma (PRP). In kind it is functional.
Conditions: not given
The essentials:
(§1)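 Aggregation of human platelet-rich plasma triggered with arachidonic acid at 800 μM. The method follows an earlier report, and the value is given as I50.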
`CCCC[C@@H](O)/C=C/C1C2CCC(O2)C1C/C=C\CCCC(=O)O` (stereo partly drawn): half-maximal activity (AC50) was put at 2.5 µM.

The species entered for a further assay is Homo sapiens. As to the kind of experiment: In vitro ability to inhibit adenosine diphosphate induced platelet aggregation (ADPIPA) of human platelet-rich plasma (PRP), and I50 value was reported from single determination. The conditions noted are these: read-out: I50. The assay is classed as functional, organism-based.
For `CCCCC[C@H](O)/C=C/[C@H]1C2CCC(O2)[C@@H]1C/C=C\CCCC(=O)O` (stereo partly drawn), the IC50 was found to be 1.6 µM.

The species named for the next assay is Homo sapiens. As to the kind of experiment: In vitro ability to cause dose dependent inhibition of arachidonic acid (AA) conversion to thromboxane A2 (TXA2 ). In kind it is functional. The conditions noted are these: read-out: I50. The essentials:
(§2)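 Compound incubated with platelet lysate at several concentrations. Read-out is inhibition of arachidonic acid conversion to TXA2, measured as TXB2 production, and to PGE2. The value is given as I50.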
With `CCCCCCOC[C@@H]1C2CCC(O2)[C@H]1C/C=C\CCCC(=O)O` (stereo in doubt; 1), the IC50 amounted to 6.3 µM.

For a further assay, the species on record is Homo sapiens. In words: In vitro inhibition of arachidonic acid induced platelet aggregation of human platelet-rich plasma. The conditions noted are these: Homo sapiens, Plasma; read-out: I50. In kind it is functional. The procedure, abridged:
as §1
On to `CCC/C=C\COCC1C2CCC(O2)C1C/C=C\CCCC(=O)O` (stereo not drawn), for which the IC50 was 3.3 µM. On to `CCCCCCCO[C@@H]1C2CCC(O2)[C@@H]1C/C=C\CCCC(=O)O` (stereo partly drawn), for which the IC50 was 340 µM.

On to `CCCCCCCO[C@H]1C2CCC(O2)[C@@H]1C/C=C\CCCC(=O)O` (stereo partly drawn), for which the IC50 is 120 µM. The same measure, in the same setting: in the case of `CCCCCOCCC1C2CCC(O2)C1C/C=C\CCCC(=O)O` (stereo not drawn) it was 105 µM. For `CCC/C=C/COCC1C2CCC(O2)C1C/C=C\CCCC(=O)O` (stereo not drawn), the IC50 was 0.3 µM.

For `COCC1C2CCC(O2)C1C/C=C\CCCC(=O)O` (stereo not drawn), the IC50 came out at 22 µM.

As to `CC/C=C/CCOCC1C2CCC(O2)C1C/C=C\CCCC(=O)O` (stereo not drawn), the IC50 amounted to 0.5 µM. The same measure, in the same setting: in the case of `CCCCC[C@H](O)/C=C/[C@H]1C2CCC(O2)[C@@H]1C/C=C\CCCC(=O)O` (stereo partly drawn) it was 0.3 µM; in that of `O=C(O)CCC/C=C\CC1C2CCC(O2)C1COCCCc1ccccc1` (stereo not drawn), 26 µM. Consider `O=C(O)CCCCC1CC2C3CCC(O3)C2CO1` (stereo not drawn), for which the IC50 is more than 1000 µM. For the compound `CCCC#CCOCC1C2CCC(O2)C1C/C=C\CCCC(=O)O` (stereo not drawn), the IC50 worked out at 0.2 µM.

Consider `O=C(O)CCC/C=C\CC1C2CCC(O2)C1COCC1CCCCC1` (stereo not drawn), for which the IC50 was determined as 165 µM. Same read-out and setting: in the case of `CCCCCCCCOCC1C2CCC(O2)C1C/C=C\CCCC(=O)O` (stereo not drawn) it was 32 µM.

For the compound `C=CCOCC1C2CCC(O2)C1C/C=C\CCCC(=O)O` (stereo not drawn), the IC50 turned out to be 6 µM. `CCCCCCOC(C)C1C2CCC(O2)C1CC=CCCCC(=O)O` (stereo not drawn): the IC50 came to 14 µM. With `CCCCC(C)COCC1C2CCC(O2)C1C/C=C\CCCC(=O)O` (stereo not drawn), the IC50 came out at 7.4 µM. On to `CCCCCCOCC1C2CCC(O2)C1CCCCCCC(=O)O` (stereo not drawn), for which the IC50 worked out at 0.2 µM. With `CC(=O)Oc1ccccc1C(=O)O` [ASPIRIN], the IC50 was 185 µM. Take `COc1ccc2c(c1)c(CC(=O)O)c(C)n2C(=O)c1ccc(Cl)cc1` [INDOMETHACIN]: the IC50 is 4 µM.

The assay is the same for the next values; noted with them: read-out: I50.
Consider `CCCCCCOC[C@@H]1C2CCC(O2)[C@@H]1C/C=C\CCCC(=O)O` (single isomer, unassigned; (-)), for which the IC50 stood at 38.5 µM. Take `CCCCCCOC[C@@H]1C2CCC(O2)[C@H]1C/C=C\CCCC(=O)O` (stereo in doubt; 1): the IC50 came out at 0.5 µM. Consider `CCCCCCOC[C@@H]1C2CCC(O2)[C@H]1C/C=C\CCCC(=O)O` (stereo in doubt; 9), for which the IC50 amounted to 25 µM. Same read-out and setting: in the case of `CCCCCCOC[C@@H]1C2CCC(O2)[C@@H]1C/C=C\CCCC(=O)O` (stereo in doubt; 10) it was 10 µM; in that of `CCCCCCOC[C@@H]1C2CCC(O2)[C@H]1C/C=C\CCCC(=O)O` (stereo in doubt; 11), 18 µM. In the case of `CCCCCC(C)OCC1C2CCC(O2)C1C/C=C\CCCC(=O)O` (stereo in doubt; form 1), the IC50 was 23 µM.

In the case of `CCCCCC(C)OCC1C2CCC(O2)C1C/C=C\CCCC(=O)O` (stereo in doubt; form 2), the IC50 was 3.2 µM.

The species named for a further assay is Homo sapiens. In words: In vitro ability to inhibit adenosine diphosphate induced platelet aggregation (ADPIPA) of human platelet-rich plasma (PRP). The assay is classed as functional. The conditions noted are these: read-out: I50.
As for `CCCCC[C@H](O)/C=C/[C@@H]1C2CCC(O2)[C@@H]1C/C=C\CCCC(=O)O` (stereo partly drawn), the IC50 is 300 µM. For `CCCCCCOC[C@@H]1C2CCC(O2)[C@H]1C/C=C\CCCC(=O)O` (stereo in doubt; 1), the IC50 is more than 1000 µM.

A further assay is filed under the species Homo sapiens. As to the kind of experiment: In vitro ability to cause dose dependent inhibition of arachidonic acid (AA) conversion to PGE-2. In kind it is functional. The conditions noted are these: Homo sapiens; read-out: I50. The essentials:
as §2
As to `CCCCCCOC[C@@H]1C2CCC(O2)[C@H]1C/C=C\CCCC(=O)O` (stereo in doubt; 1), the IC50 is 3.8 µM.

The assay is the same for the next values; noted with them: read-out: I50.
On to `CCCCCCOC[C@@H]1C2CCC(O2)[C@H]1C/C=C\CCCC(=O)O` (stereo in doubt; 1), for which the IC50 was 6.3 µM.

The AC50 is the midpoint of the concentration-response curve, whichever way the signal moves. A low value points to activity at low concentration.
